Screening results: PubChem, Johns Hopkins Ion Channel Center
KCNQ1 act: potentiates or activates the human KCNQ1 potassium channel; AID 2648; P51787; B-score at 10 µM; hit rate 0.35% among 310,000; CHO-K1 KCNQ1, thallium flux FluxOR fluorescence; stronger effect = higher value;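 active = fluorescence ratio B-score, a plate-corrected score, at least three library SD, with initial intensity B-score within 5 SD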
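Test system: CHO-K1 cells stably expressing KCNQ1 / Medium: assay buffer / Also added: depolarizing K+/Tl+ stimulus, K2SO4 and Tl2SO4 each 12.5 mM in 5x stock / Incubation: 90 min dye loading and 20 min compound exposure, both at room temperature / Signal: thallium influx via FluxOR fluorescence, kinetic imaging / Evaluation: B score of baseline-normalized fluorescence ratio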
KCNK9 inh: blocks the human KCNK9 two-pore domain potassium channel. B-score at 10 µM. HEK293 KCNK9, FluxOR thallium flux fluorescence; stronger effect = lower value. AID 488922. hit rate 1.2% among 310,000;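 active = ratio B-score over 3 SD below the library mean, with starting fluorescence within 5 SD of its mean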;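 note: negative B-score means less thallium flux so channel inhibition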
Kir21 block: Kir2.1 (mouse) channel inhibition; P35561; HEK293-Kir2.1, FluxOR thallium flux fluorescence; stronger effect = lower value; B-score at 10 µM; hit rate 0.85% among 310,000;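 active = fluorescence ratio B-score at or below minus 3 SD of library scores, with starting-brightness B-score within 2 SD, cut at about -4.2 in these data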;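 note: channel flux triggered by added potassium and thallium sulfate stimulus; B-score of peak minus minimum fluorescence over baseline after thallium stimulus; more negative B-score means stronger Kir2.1 block with less thallium influx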
KCNK3 block: human KCNK3 channel inhibition, primary screen | B-score at 10 µM | O14649 | hit rate 0.84% among 340,000 | CHO-KCNK3 thallium flux, FluxOR fluorescence; stronger effect = lower value | AID 602410;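 active = B-score under library mean minus 4 SD, starting fluorescence ratio at most library mean plus 5 SD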;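 note: more negative B-score means stronger inhibition of thallium flux through KCNK3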
Target sequence (O14649 whole entry, looked up): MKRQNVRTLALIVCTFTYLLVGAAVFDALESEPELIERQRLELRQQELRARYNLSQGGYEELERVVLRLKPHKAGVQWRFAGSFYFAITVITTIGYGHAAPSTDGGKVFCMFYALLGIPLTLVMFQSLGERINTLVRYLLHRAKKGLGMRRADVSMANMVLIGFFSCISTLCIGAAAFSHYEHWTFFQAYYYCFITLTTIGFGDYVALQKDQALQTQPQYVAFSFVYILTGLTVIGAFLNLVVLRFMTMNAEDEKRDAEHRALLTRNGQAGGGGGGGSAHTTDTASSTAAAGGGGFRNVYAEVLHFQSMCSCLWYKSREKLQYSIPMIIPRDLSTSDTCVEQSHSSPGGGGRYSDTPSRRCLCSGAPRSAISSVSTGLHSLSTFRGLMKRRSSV
KCNQ1 block: inhibitors of human KCNQ1 potassium channel. CHO-K1 KCNQ1, FluxOR thallium flux fluorescence; stronger effect = higher value. P51787. hit rate 1.3% among 310,000. B-score at 10 µM;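 active = compounds whose thallium flux B-score, printed positive for inhibition, exceeds three library SD while starting fluorescence stays within three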;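 note: channel opened by potassium depolarization with thallium stimulus after 20 min compound exposure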
hERG rescue: shields human hERG channel from block by proarrhythmic agents | hit rate 0.51% among 310,000 | AID 1511 | activation (rescue from dofetilide block), less the hit threshold, % at 10 µM | CHO-hERG, FluxOR thallium flux, dofetilide IC70 present;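 active = activation above the mean of controls blocked by dofetilide plus 5 SD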;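 note: thallium influx through hERG after potassium depolarization seen as dye fluorescence rise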
Active calls of the source: *; i = inactive; . = no result given. Shown are actives, neighbours in structure and some others; about 3.8% of the full set was active somewhere.

SMILES	KCNQ1 act	KCNK9 inh	Kir21 block	KCNK3 block	KCNQ1 block	hERG rescue
Cc1cc(C)nc(Nc2ccccc2Br)n1	i	i	-0.28	i	i	-2.5
COc1ccccc1CNCC(O)(c1ccc(Cl)cc1)c1ccc(Cl)cc1	i	i	-3.19	i	i	-29.8
Fc1cccc(NCCc2c[nH]c3ccccc23)n1	i	i	0.99	i	i	-7.5
COc1ccc(CCNC(=O)C2CCC(C(C)(C)C)CC2)cc1OC (stereo not drawn)	i	i	-9.09*	i	i	-8.4
Cc1ccc(C(C)C)c(OCC(=O)Nc2ccc(N3CCOCC3)cc2N2CCOCC2)c1	.	.	.	i	.	.
CCCn1c(=N)n(CC(=O)C(C)(C)C)c2ccccc21	i	i	0.01	i	6*	-5.3
Cc1c(C#N)c(O)[nH]c(=O)c1N=Nc1ccc(Br)cc1C(=O)O	i	i	-0.41	i	i	4.6*
C/C(=N\OCC(=O)OC(C)C(=O)Nc1ccc(C)c(S(=O)(=O)N2CCOCC2)c1)c1ccc2c(c1)OCO2 (stereo not drawn)	.	.	.	i	.	.
COc1ccc(OC)c(-c2csc(NC(=O)c3ccccc3F)n2)c1	i	i	-0.54	i	i	-5.1
Cc1cc(N2CCCCC2)nc(NCc2ccccc2)n1	i	i	-6.7*	i	i	-7.8
CCCCc1sc(-c2c(C#N)c(N)nc3c2CCCCC3)cc1[N+](=O)[O-]	i	-6.74*	1.3	i	i	-4.1
CC(C)Cc1nnc(NC(=O)CCC(=O)NCCc2ccc(Cl)cc2)s1	i	i	1.46	i	i	0.5
CO/N=C/NC(=O)Cc1cn(-c2ncc(C(F)(F)F)cc2Cl)c2ccccc12	i	i	-0.75	i	i	-9.0
Cc1nc(NCCc2ccc(O)cc2)c2nnn(Cc3ccccc3)c2n1	i	i	-1.98	i	i	9.1*
CN(c1cccc(NC(=O)CN(c2ccc(Cl)c(Cl)c2)S(=O)(=O)c2ccccc2)c1)S(C)(=O)=O	i	i	-1.2	i	i	-13.7
Cc1ccc(OCC(=O)NNC(=S)NC(=O)C2CCCCC2)c(C)c1	8*	i	-0.15	i	i	-4.7
Cn1c(-c2ccc(Br)o2)nc2ccccc21	i	i	-0.01	i	i	-6.9
Cc1[nH]c(C)c(S(=O)(=O)Nc2cccc(Cl)c2C)c1C(=O)N1CCCCC1	i	i	-1.11	i	i	-6.9
Cc1ccc(CNC(=O)C(C)C2Sc3ccccc3NC2=O)cc1 (stereo not drawn)	i	i	-1.07	i	i	-11.5
Cc1cc(NC(=O)CSc2ncc(C(=O)O)n2-c2ccc(F)cc2)no1	.	.	.	i	.	.
CCC1C(c2ccccc2)N(C)C(c2ccccc2)CC1(O)c1ccccc1 (stereo not drawn)	i	i	0	i	12*	-22.9
COC(=O)c1ccc(CO/N=C/c2cccc([N+](=O)[O-])c2)cc1	i	-6.68*	0.63	i	i	-1.3
Clc1ccc(SCc2cc(Cl)nc(-c3ccccc3)n2)cc1	i	-6.68*	-0.7	i	i	-7.3
CCOC(=O)C1CCCN(C(=O)c2cc(Nc3ccc(OC)c(OC)c3)nc3ccccc23)C1 (stereo not drawn)	i	i	1.18	i	i	-7.3
COc1ccc(-c2csc3ncnc(N4CCN(c5cccc(Cl)c5)CC4)c23)cc1	i	i	0.27	i	6*	-15.8
SMILES	KCNQ1 act	KCNK9 inh	Kir21 block	KCNK3 block	KCNQ1 block	hERG rescue
CCCCN1C(=O)N(CCc2ccc(F)cc2)S(=O)(=O)c2cc(C(F)(F)F)ccc21	.	.	.	i	.	.
CCOC(=O)c1ccc(CN(Cc2ccccc2)S(=O)(=O)c2cccc([N+](=O)[O-])c2)cc1	i	i	-0.1	i	i	-9.5
COc1ccc(CCNC(=O)CSc2nc3[nH]ncc3c(=O)n2-c2ccc(C)c(Cl)c2)cc1OC	i	i	1.23	i	i	-20.1
COc1ccc(CN(C)CC(=O)Nc2cccc(S(=O)(=O)N3CCCC3)c2)cc1F	.	.	.	i	.	.
NC1=NC[C@H](Cc2ccccc2)N1CCCCC1CCCCC1	i	i	-5.78*	i	i	-25.4
Cc1ccc(C(=O)NC(=S)N(C)C2CCCCC2)cc1	17*	i	1.17	i	i	14.7*
